Activity calls are given as the source filed them. The rule behind the calls is not given here.
Experiments:
[1] = Antioxidant activity assessed as DPPH radical scavenging activity incubated for 5 mins by microplate spectrophotometry; assay type: physicochemical
[2] = Inhibition of Saccharomyces cerevisiae alpha-glucosidase using 4-NPGP substrate assessed as reduction in 4-nitrophenol release pre-incubated for 10 mins before substrate addition by microplate reader based assay
How it was run: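 Test compound at 0 to 100 µM premixed with enzyme in 100 mM phosphate buffer, pH 7.0, and held 30 °C for 10 min. Then 12.5 mM 4-NPGP (stock) added and 4-nitrophenol release read at 405 nm. IC50 is the concentration inhibiting 50% of α-glucosidase activity.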

[3] = Antioxidant activity assessed as DPPH radical scavenging activity; assay type: physicochemical
How it was run: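 Compound dissolved in MeOH (0 to 100 µM), mixed with 0.1 mM DPPH, 150 µL final mixture, 37 °C for 5 min; absorbance at 517 nm; IC50 derived from DPPH scavenging.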

[4] = Inhibition of Saccharomyces cerevisiae alpha-glucosidase
How it was run: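 Compound (0 to 100 µM) premixed with 100 mM phosphate buffer pH 7.0, 30 °C for 10 min; 12.5 mM 4-nitrophenyl glucopyranoside substrate then added; 4-nitrophenol release read at 405 nm; resveratrol and quercetin as positive controls; IC50 = concentration giving 50% inhibition.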

[5] = test system: Saccharomyces cerevisiae; assay: Mixed type inhibition of Saccharomyces cerevisiae alpha-glucosidase using 4-NPGP substrate assessed as reduction in 4-nitrophenol release pre-incubated for 10 mins before substrate addition by Dixon plot analysis
[6] = Mixed type inhibition of Saccharomyces cerevisiae alpha-glucosidase using 4-NPGP substrate assessed as equilibrium constant for binding to enzyme by measuring reduction in 4-nitrophenol release pre-incubated for 10 mins before substrate addition by Dixon plot analysis
[7] = test system: Saccharomyces cerevisiae; assay: Mixed type inhibition of Saccharomyces cerevisiae alpha-glucosidase using 4-NPGP substrate assessed as reduction in 4-nitrophenol release pre-incubated for 10 mins before substrate addition by Lineweaver-Burk plot analysis
How it was run: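 Double-reciprocal (Lineweaver-Burk) analysis of initial velocities, taken as A405 rate/min, across increasing 4-NPGP concentrations. Inhibitor present at 0, 0.25, 0.5 and 1.0 µM. Run in pH 7.0 phosphate buffer at 30 °C to assign inhibition mode.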

[8] = Mixed type inhibition of Saccharomyces cerevisiae alpha-glucosidase using 4-NPGP substrate assessed as equilibrium constant for binding to enzyme-4-NPGP complex by measuring reduction in 4-nitrophenol release pre-incubated for 10 mins before substrate addition by Dixon plot analysis

Row | IC50 [1] | IC50 [2] | Compound | other results
1 | > 100 µM | > 100 µM | COc1cc(Br)c(-c2cc3cccc(OC)c3o2)cc1OC | –
2 | 11.7 µM | 2 µM | CCOC(=O)/C=C/c1cc(O)c2oc(-c3cc(O)c(O)c(O)c3)cc2c1 | inhibition [5]: Active; Ki [6]: 3.19 µM; inhibition [7]: Active; Ki [8]: 11.8 µM
3 | > 100 µM | > 100 µM | COc1ccc(-c2cc3cccc(OC)c3o2)cc1OC | –
4 | 28.6 µM | 7.5 µM | Oc1ccc(-c2cc3cc(Br)cc(O)c3o2)cc1O | –
5 | 20.6 µM | 7.1 µM | Oc1cc(Br)c(-c2cc3cccc(O)c3o2)cc1O | –
6 | > 100 µM | 29.8 µM | Oc1ccc(-c2cc3cc(Br)cc(O)c3o2)cc1 | –
7 | 33.8 µM | 7.7 µM | Oc1cc(Br)c(-c2cc3ccccc3o2)cc1O | –
8 | 16.8 µM | 8.9 µM | CCOC(=O)/C=C/c1ccc(O)c2oc(-c3ccc(O)c(O)c3)cc12 | –
9 | 26.2 µM | 5.5 µM | CCOC(=O)/C=C/c1cc(O)c(O)cc1-c1cc2cccc(O)c2o1 | –

The remaining lines, values behind:

Row | Compound | IC50 [1] | IC50 [2] | other results
10 | Oc1cc(-c2cc3cccc(O)c3o2)cc(O)c1O | 12.8 µM | 9.2 µM | –
11 | O=c1c(O)c(-c2ccc(O)c(O)c2)oc2cc(O)cc(O)c12 [QUERCETIN] | 6 µM | 6.6 µM | IC50 [3]: 9.1 µM; IC50 [4]: 5.3 µM
12 | CCOC(=O)/C=C/c1cc(OC)c(OC)cc1-c1cc2cccc(OC)c2o1 | > 100 µM | > 100 µM | –
13 | Oc1cc(Br)c(-c2cc3c(Br)ccc(O)c3o2)cc1O | 7.8 µM | 6.4 µM | –
14 | Oc1cc(-c2cc3c(Br)ccc(O)c3o2)c(Br)c(O)c1O | 19.4 µM | 12.4 µM | –
15 | Oc1cc(-c2cc3cc(Br)cc(O)c3o2)cc(O)c1O | 14.6 µM | 3 µM | –
16 | Oc1cc(-c2cc3ccccc3o2)cc(O)c1O | 10.8 µM | 8.2 µM | –
17 | Oc1ccc(-c2cc3c(Br)ccc(O)c3o2)cc1O | 18.4 µM | 6.4 µM | –
18 | CCOC(=O)/C=C/c1cc(O)c2oc(-c3ccc(O)c(O)c3)cc2c1 | 25.4 µM | 23.8 µM | –
19 | Oc1cc(-c2cc3ccccc3o2)c(Br)c(O)c1O | 18 µM | 8.5 µM | –
20 | COc1cc(-c2cc3cc(Br)cc(OC)c3o2)cc(OC)c1OC | > 100 µM | > 100 µM | –
21 | Oc1ccc(/C=C/c2cc(O)cc(O)c2)cc1 [RESVERATROL] | 63.5 µM | 31.1 µM | IC50 [3]: 38 µM; IC50 [4]: 27.9 µM
22 | Oc1ccc(-c2cc3cccc(O)c3o2)cc1O | 18.5 µM | 1.9 µM | inhibition [5]: Active; Ki [6]: 4.21 µM; inhibition [7]: Active; Ki [8]: 13.7 µM

Source: ChEMBL document CHEMBL3407387, “Antioxidant activity and inhibition of α-glucosidase by hydroxyl-functionalized 2-arylbenzo[b]furans” (Eur J Med Chem, 2015)
